The values below come from paper PMC7429283 (ACS combinatorial science, 2020).

The target of assay [1] is T1, NTMT1 (Homo sapiens, UniProt Q9BV86).
T1 sequence (Q9BV86 1-222): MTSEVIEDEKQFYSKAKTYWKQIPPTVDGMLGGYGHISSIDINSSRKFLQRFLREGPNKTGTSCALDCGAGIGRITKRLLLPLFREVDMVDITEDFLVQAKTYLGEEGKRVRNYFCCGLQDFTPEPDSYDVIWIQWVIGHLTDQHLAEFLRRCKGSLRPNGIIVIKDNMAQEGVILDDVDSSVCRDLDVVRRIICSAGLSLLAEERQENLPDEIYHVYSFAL
Briefly: SAHH-coupled ThioGlo3 fluorescence assay, 1536-well. It counts as biochemical. The conditions noted are these: IC50, Epigenetic Library qHTS, 1 nM to 57 μM. The gist of the method:
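Final mix of His-NTMT1 125 nM, SAHH 10 μM, SAM 100 μM and ThioGlo3 15 μM in 25 mM Tris pH 7.5, 10 mM KCl, 0.01% Triton X-100. Test compounds were pin-transferred in qHTS dilution series, then SPKRIA peptide was added to 1 μM final (4 μL). Incubation was 30 min, read at Ex 340/Em 450. Fluorescence change from the initial read was normalized plate-wise to DMSO and Ac-RCC1-10 controls.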
For orientation: Quantitative high-throughput screening tests each substance at several concentrations.

In assay [2] the target is T1, NTMT1. Briefly: MTase-Glo luminescence assay, 1536-well. It counts as biochemical. The conditions noted are these: IC50, Epigenetic Library qHTS, 1 nM to 57 μM. The gist of the method:
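His-tagged NTMT1 was expressed with IPTG induction at 15 °C overnight and purified on Ni-NTA. It was used at 125 nM final with 100 μM SAM in 4 μL wells. Optimized SAHH-ThioGlo3 conditions served as the starting point, with kit reagents at recommended concentrations. SAH was converted to ADP and read by luminescence. Data were normalized plate-wise to DMSO and Ac-RCC1-10 controls, then fitted to concentration-response curves.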

Assay [3] has as its target T1, NTMT1. Briefly: MALDI-MS methylation inhibition assay. It is filed as biochemical. The settings on record: data not shown.
Assay [4] relates to NTMT1. The conditions noted are these: cited from earlier work.
The next assay has as its target dopamine receptors. The settings on record: cited from earlier work.
Assay [5] has as its target cyclin-dependent kinase 1 (CDK1)/cyclin B. The conditions noted are these: cited from earlier work.

For orientation: IC50 means the concentration that gives 50% inhibition. Turning to `[N-]=[N+]=Nc1nc2c(N)ncnc2n1[C@@H]1O[C@H](CO)[C@@H](O)[C@H]1O` [8-Azidoadenosine], the IC50 against NTMT1 [1] and against NTMT1 [2] was 17.1 to 24.3 µM throughout. In addition, the “inhibition in MS testing” value at NTMT1 [3] is on record as “no inhibition”.

Broadly, the Km is the concentration of substrate that gives half-maximal velocity. For the compound APKRQSPLPP, the Michaelis constant (Km) with NTMT1 [4] was 2 µM.

`N[C@@H]1CCc2cc(O)c(O)cc2C1` [6,7-ADTN]: the IC50 on dopamine receptors is 0.0017 µM.

As for `CCn1cnc2c(Nc3cccc(Cl)c3)nc(N[C@@H]3CCCC[C@@H]3N)nc21` [CGP 74514A], the IC50 in assay [5] is 0.031 µM.

`COc1cc2nc(N3CCCC3)nc(NC3CC3)c2cc1OC` [NCGC00249822]: the “inhibition in MS testing” value against NTMT1 [3] is “no inhibition”.

Take GPKRIA: the Michaelis-Menten constant (Km) in the assay with NTMT1 [4] is 0.5 µM.
